# Most compounds without a hit are left out; they make up all but 1.7% or so of the library.
# DNMT1 block – DNMT1 (human) enzyme inhibition; P26358; DNMT1 molecular beacon, Hinp1I cleavage, fluorescence; inhibition (reported as % activation of signal), % at 10 µM; 360,000 tested, 0.83% active; AID 588458; in the data active means inhibition above about 50%
# Scp1 inh – blocks human Scp-1 phosphatase activity | Q9GZU7 | Recombinant Scp1, phosphopeptide, malachite green phosphate absorbance | inhibition, % at 20 µM | 340,000 tested, 0.88% active | AID 493091;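 active means inhibition above about 50% at 20 µM, limit read from the data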;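 further: plate controls were DMSO wells with enzyme for no effect and wells lacking enzyme for full effect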
#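 Incubation: 45 min enzyme reaction at room temperature / System: truncated SCP-1 phosphatase (76-261aa) / Reagent: Phospho 17-mer peptide substrate / Buffer or medium: Acidic Tris acetate buffer with magnesium and detergent / Signal: absorbance at 630 nm / Doses: one concentration, 20 µM, with 1.0% DMSO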
# LMPTP inh – LMPTP (human) inhibition | P24666 | recombinant LMPTP-A, OMFP fluorogenic substrate, fluorescence intensity | inhibition, % at 20 µM | 360,000 tested, 0.22% active | AID 651560;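 active means compounds that cut the enzyme signal by at least half of the control window in the single-dose screen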;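 further: plate controls were DMSO wells with enzyme plus substrate for no effect and substrate without enzyme for full effect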
#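 Assay system: LMPTP-A enzyme. Input: 0.625 nM LMPTP-A final. Probe or stimulus: 400 µM OMFP. Compound dosing: single 20 µM dose. Schedule: 50 min dark incubation at room temperature. Detection: fluorescence intensity of OMFP turnover product. Read-out: percent inhibition versus substrate-only and uninhibited controls. Benchmarks: no-enzyme low control, uninhibited high control.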
# STEP inh – blocks human striatal-enriched tyrosine phosphatase. P54829. inhibition, % at 20 µM. 360,000 tested, 0.25% active. recombinant STEP, OMFP fluorogenic substrate, fluorescence;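 active means inhibition at 20 µM, scaled per plate between control wells, above about 37%, limit read from the data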;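 further: 0% = DMSO with enzyme and substrate and 100% = substrate only without enzyme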
# Target sequence (P54829 whole entry, looked up): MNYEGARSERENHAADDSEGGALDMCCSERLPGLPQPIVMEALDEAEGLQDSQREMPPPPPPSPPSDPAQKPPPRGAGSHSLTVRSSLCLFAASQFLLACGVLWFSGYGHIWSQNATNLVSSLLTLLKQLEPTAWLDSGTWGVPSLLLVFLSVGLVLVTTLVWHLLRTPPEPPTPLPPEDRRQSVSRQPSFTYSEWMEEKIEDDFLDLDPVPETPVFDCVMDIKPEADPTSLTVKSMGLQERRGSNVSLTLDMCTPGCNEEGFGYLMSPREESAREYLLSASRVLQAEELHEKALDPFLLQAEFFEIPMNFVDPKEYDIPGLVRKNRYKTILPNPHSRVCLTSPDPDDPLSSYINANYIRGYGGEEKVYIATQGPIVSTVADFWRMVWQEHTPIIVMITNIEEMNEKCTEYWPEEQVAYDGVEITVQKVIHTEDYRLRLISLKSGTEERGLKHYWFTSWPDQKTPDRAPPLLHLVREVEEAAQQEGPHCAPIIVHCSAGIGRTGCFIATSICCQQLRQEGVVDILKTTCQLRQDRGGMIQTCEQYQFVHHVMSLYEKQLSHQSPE
#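 Assay system: isolated STEP enzyme / Timing: 20 min at room temperature, dark / Doses: 20 µM, 1% DMSO / Technique: fluorescence intensity, excitation 480 nm, emission 540 nm / Reagent: fluorogenic phosphatase substrate OMFP at 25 µM final / Measure: percent inhibition scaled to no-enzyme and uninhibited-enzyme controls, plate-pattern corrected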
# SUMO1-SIM PPI – alters human SUMO1 binding to SIM partners. P63165. SUMO1 binding to a labelled peptide, TR-FRET, 1 h. inhibition, % at 20 µM. 360,000 tested, 0.33% active; in the data active means inhibition above about 37%
# Starred values were filed as active, the others as inactive; . = not tested or not shown.
SMILES,DNMT1 block,Scp1 inh,LMPTP inh,STEP inh,SUMO1-SIM PPI
COc1ccc(/C=C2/C(=O)N(Cc3ccco3)C(=O)N(C(C)C)C2=O)cc1,94*,-10,3,-3,43*
O=C(O)c1cccc2c1NC(C(=O)O)C1CC(Sc3ccccc3[N+](=O)[O-])C(Cl)C21 (stereo unspecified),104*,56*,79*,98*,88*
Nc1c(C(=O)NCc2ccco2)c2nc3ccccc3nc2n1Cc1ccc(F)cc1,21,-4,8,-12,40*
O=C1NC(=S)NC(=O)C1=Cc1ccc2c(c1)CCN2CCCCl,102*,91*,77*,60*,76*
CCOC(=O)[C@]12Cc3cc(C)ccc3[C@H]1N(C1CCCCC1)C(=O)c1cc(OC)ccc12,.,.,5,.,14
Cc1cccc(OCCn2cccc2/C=C2/C(=O)NC(=O)N(Cc3ccco3)C2=O)c1,60*,10,4,2,12
CCN1CCN(C(=O)COc2ccc(S(=O)(=O)N(C)Cc3ccccc3)cc2)CC1,1,-8,1,0,3
COc1ccc2c3c([nH]c2c1)C(C)=NCC3,-14,-11,2,-7,-30
CC(=O)c1ccc2c(c1)C1C(Cl)C(Sc3ccccc3[N+](=O)[O-])CC1C(C(=O)O)N2 (stereo unspecified),114*,48,78*,19,84*
Cc1cc(/C=C2/C(=O)NC(=O)N(Cc3ccco3)C2=O)c(C)n1-c1ccccc1,55*,7,3,1,15
O=S(=O)(c1ccccc1)C1CN1c1c(F)c(F)c(F)c(F)c1F (stereo unspecified),.,.,-1,.,-1
C[C@@H]1CN([C@H](C)CO)C(=O)CCCn2nncc2CO[C@@H]1CN(C)C(=O)Oc1ccccc1,-3,.,-2,4,2
CC1=NCCc2c1[nH]c1cc(O)ccc21,163*,-11,2,-3,-41
O=C1NC(=O)N(Cc2ccco2)C(=O)/C1=C\c1cccn1CCOc1ccc(Cl)cc1,59*,-3,3,-2,21
COc1ccc(N2C(=O)NC(=O)/C(=C/c3ccc([N+](=O)[O-])s3)C2=O)cc1,29,20,14,5,38*
COC(=O)c1nc(-c2ccc3c(n2)C(=O)C(N)=C(OC)C3=O)c(N)c(-c2ccc(OC)c(OC)c2O)c1C,86*,-8,1,3,14
COc1cccc(N2C(=O)NC(=O)/C(=C/c3ccc([N+](=O)[O-])s3)C2=O)c1,33,12,8,3,47*
C[C@]12CCC3C(CC[C@H]4C[C@H](O)CC[C@]34C)C1[C@@H](O)[C@@H](O)[C@@H]2O (stereo partly specified),2,-15,0,-4,-2
NCCc1cc(O)c(O)cc1O,118*,-9,79*,-2,47*
C[C@]12CCC3C(C(=O)C[C@H]4C[C@@H](O)CC[C@]34C)C1CCC2=O (stereo partly specified),2,3,-2,-1,5
COc1cc(C(c2c(C)[nH]n(-c3ccccc3)c2=O)c2c(C)[nH]n(-c3ccccc3)c2=O)cc(OC)c1OC,9,6,9,2,54*
CCCCNC(=O)c1c(N)n(Cc2ccc3c(c2)OCO3)c2nc3ccccc3nc12,15,2,6,-2,64*
COC(=O)C1=C(c2cccc(OCc3ccccc3)c2)C[C@@H]2CC[C@H]1N2C(=O)NCCN1CCOCC1,2,-11,-2,2,4
CCCCn1c(N)c(C(=O)OCCOC)c2nc3ccccc3nc21,-13,2,-1,-2,-3
COc1ccc(CCN)cc1O,-5,-14,-3,-4,-3
Cc1ccccc1N1C(=O)NC(=O)/C(=C\c2ccc3c(c2)CCCN3Cc2ccccc2)C1=O,15,-5,3,-6,3
NC(=O)C1CCN(/C=C2\C(=O)NC(=O)N(Cc3ccco3)C2=O)CC1,52*,69*,9,22,14
O=C1NC(=O)N(Cc2ccco2)C(=O)/C1=C/c1ccc(-c2cccc([N+](=O)[O-])c2)o1,98*,82*,42,39,38*
CCOC(=O)[C@]12Cc3cc(OC)ccc3[C@H]1N(Cc1ccccc1)C(=O)c1ccccc12,5,-11,2,2,4
